ROMK mod: human ROMK K+ channel modulation, primary screen; Tet-inducible ROMK, thallium flux fluorescence; actives lie on both sides; B-score at 10 µM; hit rate 2% among 130,000; AID 1918;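 active = signal ratio slope over the read window, or its plate-corrected B-score, at least 3 SD from the plate mean, either direction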;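 also: B-score of the F/F0 ratio slope over 7 to 12 s after thallium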
KCC2 mod: KCC2 (human) Cl- transport modulation. Q9H2X9. AID 1456. hit rate 2.2% among 190,000. B-score of Tl+ flux slope (higher = more flux/activation; lower = inhibition) at 10 µM. KCC2 cells, thallium flux FluoZin-2 fluorescence;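 active = thallium flux slope and its plate-corrected score both differing from the plate sample mean at a set confidence after two filtering rounds, in either direction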;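 also: slope of fluorescence scaled to starting intensity during 10 to 20 s after thallium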
b-catenin transl: alters nuclear translocation of beta-catenin in HeLa cells; immunofluorescence imaging; nuclear translocation activity, % at 5 µM; hit rate 0.3% among 190,000; AID 1665;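 active = nuclear translocation activity above 50% at 5 µM, with a well cell count of 50 or more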;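 also: per-cell ratio of nuclear to cytoplasmic median beta-catenin stain intensity; plate controls were DMSO negative control for no effect and GSK-3 inhibitor IX positive control for full effect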
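System: Human HeLa cells, endogenous beta-catenin | Compound dosing: 5 µM primary, 0.02–20 µM confirmation | Timing: 24 h compound exposure at 37°C, 5% CO2 | Measured by: Fluorescence imaging of beta-catenin antibody stain plus DAPI | Read-out basis: % activation of per-cell nuclear versus cytoplasmic median beta-catenin signal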
Redox H2O2 prof: compounds producing H2O2 with reducing agent – biochemical, NIH compound library profiling, artefact control for MLSCN library redox annotation, primary screen; DTT-dependent redox cycling H2O2, phenol red/HRP absorbance; 100% = 100 µM peroxide control, 0% = buffer; activation, % at 10 µM; hit rate 0.03% among 200,000;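 active = activation of at least 50% relative to the plate's high and low controls in the primary single-dose screen; inactive = activation below 50%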;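 also: compound incubated with DTT at 0.8 mM final as the reducing agent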
MT stabilize HCS: stabilizes microtubules in HeLa cells; AID 2205; % tubulin-high responders, % at 10 µM; HeLa tubulin immunostaining HCS, 24 h; share of cells brighter than vehicle mean+2SD; hit rate 0.83% among 200,000;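 active = plate Z-score above 3 for both tubulin-high and condensed-nucleus cell shares, with cell loss under 80%, at 10 µM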;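 also: anti alpha tubulin signal scored within the nucleus-defined area of each cell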
ROMK retest: human ROMK channel modulation, retest confirmation; shares compounds with ROMK mod; ROMK thallium flux, fluorescence ratio; stronger effect = lower value; normalized thallium flux (F/F0 slope) at 10 µM; hit rate 54% among 3,000; AID 1917;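 active = Flux at 10 µM at least 3 SD below or above vehicle control mean in one or both replicates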
* = called active by the depositor; i = inactive; / = no result given. The list is not random: actives were taken first. Their share in the collection is about 3.7%.

SMILES | ROMK mod | KCC2 mod | b-catenin transl | Redox H2O2 prof | MT stabilize HCS | ROMK retest
CCC(=O)N1N=C(c2c(O)n(CCc3ccccc3)c(=O)[nH]c2=O)CC1c1ccc(OC)c(OC)c1 (stereo not drawn) | 0.21 | -0.16 | 0 | / | / | /
COc1cc2c3c(c1OC)-c1cc(O)ccc1CC3NCC2 (stereo not drawn) | -0.51 | -1.2 | -6 | 3 | 1 | /
CC1=CC(=C2C(=O)NC(=O)NC2=O)C=C(C(F)(F)F)N1Cc1ccccc1 | 1.2 | 1.1 | 2 | 0 | 32 | /
O=C(c1ccccc1)C1NC1c1ccccc1 (stereo not drawn) | / | 0.76 | -3 | / | / | /
Cc1ccc(-n2c(O)c(C=NCCCn3ccnc3)c(=O)[nH]c2=O)cc1 | / | 0.06 | 1 | / | / | /
O=C1NC(=O)N(Cc2ccccc2Cl)C(=O)/C1=C/N1CCOCC1 | / | / | / | -3 | 2 | 0.06*
O=C1/C(=C/c2ccccc2Cl)N2CCC1CC2 | / | 0.17 | 0 | / | / | /
c1ccc2c(c1)CC1CNCc3cccc(c31)S2 (stereo not drawn) | -2.8* | 2.4 | 0 | 0 | 8 | 0.054*
CC(C)Sc1nnc([C@@H](N)Cc2ccccc2)o1 | / | 0.0065 | 0 | 1 | 3 | 0.078
CCN(CC)c1ccc(CNCCc2ccc(F)cc2)cc1 | -2.8* | 0.24 | 4 | 0 | 3 | 0.054*
O=C(COc1ccc2ccccc2c1)N1CCN(C2CCN(Cc3ccccc3)CC2)CC1 | -3* | 0.2 | 0 | 0 | 1 | 0.061*
CC(C)[N+]12CCC(CC1)C(C(O)(c1ccccc1)c1ccccc1)C2 (stereo not drawn) | / | -0.78 | -1 | / | / | /
C=CCN1C(=O)NC(=O)/C(=C/c2cccn2C)C1=O | / | / | -4 | -3 | 3 | /
O=[N+]([O-])c1ccc(N2CCCNCC2)c2ncccc12 | / | -0.0054 | -5 | / | / | 0.039*
CC/C(=N\N1CCCCCC1)c1c(O)n(-c2ccccc2C)c(=O)[nH]c1=O | / | 1.4 | 1 | 0 | 4 | /
CCOP(=O)(OCC)c1cc(CC)ccc1O | / | / | -2 | / | / | /
OC1(c2ccc(F)cc2)CC2CCC(C1)N2Cc1nnnn1C1CCCCC1 (stereo not drawn) | -4.8* | / | / | 0 | 3 | 0.057*
Cc1ccccc1N1C(=O)NC(=O)/C(=C\c2cc(Br)c(N3CCOCC3)o2)C1=O | / | i | 0 | 0 | 1 | 0.025*
CCCCOCCCN1C(C)=CC(=C2C(=O)NC(=S)NC2=O)C=C1C | / | 0.96 | 2 | / | / | /
